Laboratory results taken from ChEMBL document CHEMBL2062469, “1-(2-Mercaptobenzenesulfonyl)-3-hydroxyguanidines--novel potent antiproliferatives, synthesis and in vitro biological activity” (2012).

Columns and labels:
Type in all cases: functional
U-251 = assay: Cytostatic activity against human U251 cells
Method in brief: (§1)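 Human tumour cell lines from the NCI-60 panel, tested at the US National Cancer Institute under the NIH Developmental Therapeutics Program protocol. A single-dose prescreen at 10 µM came first. Selected compounds then went to a 5-dose assay, which gave GI50 and TGI values in µM.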

SF-268 = assay: Cytostatic activity against human SF268 cells
Method in brief: (§2)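 NCI-60 human tumor cell line screen run by the US National Cancer Institute under the NIH Developmental Therapeutics Program protocol. A single-dose prescreen at 10 µM came first. Selected compounds then went into the 5-dose assay. Cytostatic activity is reported as GI50 (µM).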

MDA-MB-231 = assay: Cytostatic activity against human MDA-MB-231/ATCC cells; method in brief: as §2
MDA-MB-435 = assay: Cytostatic activity against human MDA-MB-435 cells; method in brief: as §2
IGROV-1 = assay: Cytostatic activity against human IGROV1 cells; method in brief: as §2
UACC-62 = assay: Cytostatic activity against human UACC62 cells; method in brief: as §1
SNB-75 = assay: Cytostatic activity against human SNB75 cells; method in brief: as §1
Malme-3M = assay: Cytostatic activity against human MALME-3M cells; method in brief: as §2
UACC-257 = assay: Cytostatic activity against human UACC257 cells; method in brief: as §1
UO-31 = assay: Cytostatic activity against human UO31 cells; method in brief: as §1
M14 = assay: Cytostatic activity against human M14 cells; method in brief: as §2
OVCAR-3 = assay: Cytostatic activity against human OVCAR3 cells; method in brief: as §2
HT-29 = assay: Cytostatic activity against human HT-29 cells; method in brief: as §2
Hs-578T = assay: Cytostatic activity against human Hs 578T cells; method in brief: as §2
NCI-H460 = assay: Cytostatic activity against human NCI-H460 cells; method in brief: as §2
NCI-H522 = assay: Cytostatic activity against human NCI-H522 cells; method in brief: as §2

Row | Structure (SMILES) | GI50 (U-251) | GI50 (MDA-MB-231) | GI50 (MDA-MB-435) | GI50 (OVCAR-3) | GI50 (HT-29) | GI50 (NCI-H460) | GI50 (NCI-H522) | GI50 (SF-268) | GI50 (IGROV-1) | GI50 (UACC-62) | GI50 (SNB-75) | GI50 (Malme-3M) | GI50 (UACC-257) | GI50 (UO-31) | GI50 (M14) | GI50 (Hs-578T)
1 | COc1cc(CSc2cc(Cl)c(-c3nc(-c4ccc(Cl)cc4)no3)cc2S(=O)(=O)NC(=N)NO)cc(OC)c1OC | – | – | – | 1910 nM | 2950 nM | 2240 nM | 2140 nM | 2950 nM | 3800 nM | 1950 nM | 2950 nM | 7760 nM | 9330 nM | 3160 nM | 2190 nM | 4170 nM
2 | N=C(NO)NS(=O)(=O)c1cc(-c2nnc(-c3ccc(Cl)cc3)s2)c(Cl)cc1SCc1ccc2c(c1)OCO2 | 10700 nM | 5130 nM | 2630 nM | 1620 nM | 2290 nM | 2340 nM | 1860 nM | 2040 nM | 3470 nM | 2140 nM | 1780 nM | 2240 nM | 3550 nM | 3720 nM | 2140 nM | 2400 nM
3 | N=C(NO)NS(=O)(=O)c1cc(-c2nc(-c3ccc(Cl)cc3)cs2)c(Cl)cc1SCc1ccc2c(c1)OCO2 | 11200 nM | 12600 nM | 3890 nM | – | – | – | – | 6460 nM | 25100 nM | 7760 nM | – | – | – | – | – | –
4 | N=C(NO)NS(=O)(=O)c1cc(-c2nc(-c3ccc(Cl)cc3)no2)c(Cl)cc1SCc1ccc2c(c1)OCO2 | – | – | – | 1700 nM | 1820 nM | 2140 nM | 1020 nM | 1820 nM | 2140 nM | 1700 nM | 1740 nM | 2630 nM | 1910 nM | 1910 nM | 1860 nM | 2690 nM
5 | COc1cc(CSc2cc(Cl)c(-c3nc(-c4ccccc4)no3)cc2S(=O)(=O)NC(=N)NO)cc(OC)c1OC | – | – | – | 4790 nM | 7240 nM | 4370 nM | 3800 nM | 6920 nM | 5620 nM | 3090 nM | 3980 nM | 13500 nM | 13200 nM | 4470 nM | 6610 nM | 7410 nM

The next lines start with results.

Row | GI50 (U-251) | GI50 (MDA-MB-231) | GI50 (MDA-MB-435) | GI50 (OVCAR-3) | GI50 (HT-29) | GI50 (NCI-H460) | GI50 (NCI-H522) | Structure (SMILES) | GI50 (SF-268) | GI50 (IGROV-1) | GI50 (UACC-62) | GI50 (SNB-75) | GI50 (Malme-3M) | GI50 (UACC-257) | GI50 (UO-31) | GI50 (M14) | GI50 (Hs-578T)
6 | 1950 nM | 2340 nM | 2000 nM | – | – | – | – | N=C(NO)NS(=O)(=O)c1cc(-c2nc(-c3ccccc3)cs2)c(Cl)cc1SCc1ccc2c(c1)OCO2 | 1860 nM | 2820 nM | 2140 nM | – | – | – | – | – | –
7 | – | – | – | 10200 nM | 6760 nM | 34700 nM | 8910 nM | COc1cc(CSc2cc(Cl)c(-c3nnc(-c4ccc(Cl)cc4)s3)cc2S(=O)(=O)NC(=N)NO)cc(OC)c1OC | 9550 nM | 58900 nM | 16200 nM | 25700 nM | 97700 nM | 26300 nM | 44700 nM | 40700 nM | 8130 nM
8 | – | – | – | 2190 nM | 4170 nM | 3240 nM | 2040 nM | COc1cc(CSc2cc(Cl)c(-c3nnc(-c4ccccc4)s3)cc2S(=O)(=O)NC(=N)NO)cc(OC)c1OC | 2400 nM | 3720 nM | 3240 nM | 1860 nM | 3090 nM | 6030 nM | 3980 nM | 4070 nM | 3310 nM
9 | – | – | – | 1700 nM | 2000 nM | 2040 nM | 1290 nM | N=C(NO)NS(=O)(=O)c1cc(-c2nc(-c3ccccc3)no2)c(Cl)cc1SCc1ccc2c(c1)OCO2 | 1910 nM | 2570 nM | 1820 nM | 1550 nM | 2190 nM | 2000 nM | 1660 nM | 1910 nM | 2630 nM
